Measured values taken from ChEMBL document CHEMBL1671826, “Effect of Inhibiting Histone Deacetylase with Short-Chain Carboxylic Acids and Their Hydroxamic Acid Analogs on Vertebrate Development and Neuronal Chromatin” (ACS Med Chem Lett, 2011).
Active and inactive are the calls of the source. The rule behind the calls is not given here.

Columns and labels:
[1] = molecular target: T1, Protein deacetylase HDAC6 (Mus musculus) (UniProt Q9Z2V5); assay: Inhibition of HDAC6 in mouse primary forebrain neurons assessed as acetylation of tubulin at 92.5 uM after 24 hrs by immunofluorescence assay
T1 sequence (whole entry): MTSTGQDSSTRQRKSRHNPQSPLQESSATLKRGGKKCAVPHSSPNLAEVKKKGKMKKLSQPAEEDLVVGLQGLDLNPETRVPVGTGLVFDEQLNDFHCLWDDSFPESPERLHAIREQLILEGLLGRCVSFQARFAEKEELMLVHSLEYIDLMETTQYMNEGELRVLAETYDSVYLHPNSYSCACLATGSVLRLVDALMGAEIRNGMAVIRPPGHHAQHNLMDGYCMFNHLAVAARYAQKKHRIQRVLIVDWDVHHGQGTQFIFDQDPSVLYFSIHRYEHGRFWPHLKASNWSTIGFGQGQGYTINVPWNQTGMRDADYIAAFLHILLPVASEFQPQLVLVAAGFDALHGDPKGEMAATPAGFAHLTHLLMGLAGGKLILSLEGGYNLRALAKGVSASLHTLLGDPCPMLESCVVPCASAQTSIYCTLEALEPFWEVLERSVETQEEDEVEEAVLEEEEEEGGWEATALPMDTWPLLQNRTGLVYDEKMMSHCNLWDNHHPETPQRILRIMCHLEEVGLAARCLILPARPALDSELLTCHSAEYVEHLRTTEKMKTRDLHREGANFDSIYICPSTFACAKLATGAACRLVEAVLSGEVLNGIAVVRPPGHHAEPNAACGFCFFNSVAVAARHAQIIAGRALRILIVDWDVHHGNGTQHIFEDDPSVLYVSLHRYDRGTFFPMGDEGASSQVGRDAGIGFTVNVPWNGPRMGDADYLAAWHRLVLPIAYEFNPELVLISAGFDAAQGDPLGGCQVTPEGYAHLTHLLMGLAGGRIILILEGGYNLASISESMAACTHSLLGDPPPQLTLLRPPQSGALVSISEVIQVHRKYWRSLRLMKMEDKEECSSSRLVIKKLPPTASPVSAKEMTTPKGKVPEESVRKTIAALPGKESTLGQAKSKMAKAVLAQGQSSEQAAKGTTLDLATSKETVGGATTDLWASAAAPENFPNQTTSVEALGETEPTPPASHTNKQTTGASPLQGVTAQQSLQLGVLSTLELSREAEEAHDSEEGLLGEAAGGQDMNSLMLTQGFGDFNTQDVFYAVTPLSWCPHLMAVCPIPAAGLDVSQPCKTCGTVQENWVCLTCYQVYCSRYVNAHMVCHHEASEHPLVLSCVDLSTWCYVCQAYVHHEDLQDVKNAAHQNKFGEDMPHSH
Method in brief: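 Primary mouse forebrain cultures treated 24 h at a single concentration; tubulin acetylation measured by immunofluorescence.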

Histone deacetylase 4 = Histone deacetylase 4 (Homo sapiens, UniProt P56524); assay: Inhibition of human recombinant HDAC4
Method in brief: (§1)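 Recombinant HDAC isoforms incubated with acetyl-lysine tripeptide–AMC substrate (mimics histone H4 K12), or trifluoroacetyl-lysine-AMC for class IIa enzymes, each substrate at its Km; trypsin cleavage of deacetylated product releases fluorescent AMC. IC50 from two experiments in duplicate, mean ± SD.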

[2] = molecular target: T2, Protein deacetylase HDAC6 (Homo sapiens) (UniProt Q9UBN7); assay: Inhibition of HDAC6 in human HeLa cells assessed as acetylation of tubulin after 24 hrs by immunofluorescence assay; assay type: cell-based
T2 sequence (whole entry): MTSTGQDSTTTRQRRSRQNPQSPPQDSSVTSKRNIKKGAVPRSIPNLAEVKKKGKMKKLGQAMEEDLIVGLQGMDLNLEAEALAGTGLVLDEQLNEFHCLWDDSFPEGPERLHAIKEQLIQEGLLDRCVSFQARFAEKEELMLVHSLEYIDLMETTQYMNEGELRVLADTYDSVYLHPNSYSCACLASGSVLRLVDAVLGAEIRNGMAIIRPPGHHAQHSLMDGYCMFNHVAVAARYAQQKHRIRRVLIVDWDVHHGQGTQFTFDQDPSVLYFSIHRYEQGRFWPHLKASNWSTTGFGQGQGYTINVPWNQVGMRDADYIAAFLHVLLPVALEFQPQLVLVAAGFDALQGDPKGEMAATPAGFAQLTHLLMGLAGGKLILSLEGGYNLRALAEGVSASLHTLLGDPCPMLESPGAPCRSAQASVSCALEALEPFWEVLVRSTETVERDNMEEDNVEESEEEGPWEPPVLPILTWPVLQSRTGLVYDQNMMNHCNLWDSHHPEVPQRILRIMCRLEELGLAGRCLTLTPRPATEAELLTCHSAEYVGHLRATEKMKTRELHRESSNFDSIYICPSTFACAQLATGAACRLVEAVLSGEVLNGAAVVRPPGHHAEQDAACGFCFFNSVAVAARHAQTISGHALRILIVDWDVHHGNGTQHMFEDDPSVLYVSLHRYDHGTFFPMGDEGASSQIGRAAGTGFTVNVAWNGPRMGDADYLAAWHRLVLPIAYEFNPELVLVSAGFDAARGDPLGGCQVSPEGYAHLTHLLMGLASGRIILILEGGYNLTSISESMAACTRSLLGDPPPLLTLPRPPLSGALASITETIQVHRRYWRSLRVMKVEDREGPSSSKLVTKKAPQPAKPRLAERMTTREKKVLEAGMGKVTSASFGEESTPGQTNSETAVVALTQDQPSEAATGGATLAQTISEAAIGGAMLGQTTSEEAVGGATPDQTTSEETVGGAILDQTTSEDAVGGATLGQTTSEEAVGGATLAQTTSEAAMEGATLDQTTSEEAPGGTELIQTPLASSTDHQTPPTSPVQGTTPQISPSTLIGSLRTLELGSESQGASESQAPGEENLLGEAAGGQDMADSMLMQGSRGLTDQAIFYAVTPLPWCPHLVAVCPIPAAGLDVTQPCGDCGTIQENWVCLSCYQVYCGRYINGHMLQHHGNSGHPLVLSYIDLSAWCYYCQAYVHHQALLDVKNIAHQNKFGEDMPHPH
Method in brief: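 HeLa cells treated 24 h at the indicated doses; tubulin acetylation quantified by immunofluorescence.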

Histone deacetylase 8 = molecular target: T3, Histone deacetylase 8 (Homo sapiens, UniProt Q9BY41); assay: Inhibition of human recombinant HDAC8; method in brief: as §1
T3 sequence (Q9BY41 whole entry): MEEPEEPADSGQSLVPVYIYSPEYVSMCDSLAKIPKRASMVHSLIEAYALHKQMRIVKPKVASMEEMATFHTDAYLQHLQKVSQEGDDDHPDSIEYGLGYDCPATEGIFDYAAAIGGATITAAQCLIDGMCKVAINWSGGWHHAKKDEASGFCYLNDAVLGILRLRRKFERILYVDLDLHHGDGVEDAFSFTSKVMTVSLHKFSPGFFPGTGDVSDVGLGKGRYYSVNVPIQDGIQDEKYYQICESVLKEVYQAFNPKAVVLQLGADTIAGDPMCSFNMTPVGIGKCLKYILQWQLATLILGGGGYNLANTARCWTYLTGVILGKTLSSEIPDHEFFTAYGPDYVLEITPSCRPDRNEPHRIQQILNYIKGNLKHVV

Histone deacetylase 7 = molecular target: T4, Histone deacetylase 7 (Homo sapiens, UniProt Q8WUI4); assay: Inhibition of human recombinant HDAC7
T4 sequence (Q8WUI4 whole entry): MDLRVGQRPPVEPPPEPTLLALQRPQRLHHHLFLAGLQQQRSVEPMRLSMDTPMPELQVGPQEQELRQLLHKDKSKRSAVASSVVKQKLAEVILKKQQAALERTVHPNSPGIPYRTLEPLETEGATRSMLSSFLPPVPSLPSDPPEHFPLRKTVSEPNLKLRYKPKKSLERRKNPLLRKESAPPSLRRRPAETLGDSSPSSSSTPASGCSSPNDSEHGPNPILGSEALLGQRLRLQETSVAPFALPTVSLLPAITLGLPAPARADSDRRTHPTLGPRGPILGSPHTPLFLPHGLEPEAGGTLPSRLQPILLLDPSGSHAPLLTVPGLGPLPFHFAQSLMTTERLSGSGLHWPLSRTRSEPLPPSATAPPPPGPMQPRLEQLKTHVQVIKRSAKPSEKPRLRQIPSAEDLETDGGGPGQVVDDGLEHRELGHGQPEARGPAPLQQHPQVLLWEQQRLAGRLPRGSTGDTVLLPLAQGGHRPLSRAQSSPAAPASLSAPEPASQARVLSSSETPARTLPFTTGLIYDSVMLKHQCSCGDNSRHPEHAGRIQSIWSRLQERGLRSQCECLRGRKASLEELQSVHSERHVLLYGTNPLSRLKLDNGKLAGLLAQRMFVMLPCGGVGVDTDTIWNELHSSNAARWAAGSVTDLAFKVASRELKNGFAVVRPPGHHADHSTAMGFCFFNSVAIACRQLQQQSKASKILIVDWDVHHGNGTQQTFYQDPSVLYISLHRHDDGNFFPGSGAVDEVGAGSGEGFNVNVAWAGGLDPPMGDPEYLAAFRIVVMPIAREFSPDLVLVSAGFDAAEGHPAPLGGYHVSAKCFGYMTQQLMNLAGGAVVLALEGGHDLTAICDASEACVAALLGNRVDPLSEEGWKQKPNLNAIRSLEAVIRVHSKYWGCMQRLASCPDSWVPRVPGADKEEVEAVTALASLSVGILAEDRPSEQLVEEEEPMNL

Histone deacetylase 5 = Histone deacetylase 5 (Homo sapiens, UniProt Q9UQL6); assay: Inhibition of human recombinant HDAC5; method in brief: as §1
Mus musculus = species: Mus musculus; assay: Inhibition of HDAC in mouse primary forebrain neurons assessed as acetylation of histone H3 lysine 9 at 92.5 uM after 24 hrs by immunofluorescence assay
Histone deacetylase 9 = Histone deacetylase 9 (Homo sapiens, UniProt Q9UKV0); assay: Inhibition of human recombinant HDAC9; method in brief: as §1
Histone deacetylase 3 = Histone deacetylase 3 (Homo sapiens, UniProt O15379); assay: Inhibition of human recombinant HDAC3; method in brief: as §1
[3] = molecular target: T5, Protein deacetylase HDAC6 (Homo sapiens, UniProt Q9UBN7); assay: Inhibition of human recombinant HDAC6; method in brief: as §1
T5 sequence (Q9UBN7 whole entry): T2 sequence (whole entry)

Histone deacetylase 1 = Histone deacetylase 1 (Homo sapiens, UniProt Q13547); assay: Inhibition of human recombinant HDAC1; method in brief: as §1
Histone deacetylase 2 = Histone deacetylase 2 (Homo sapiens, UniProt Q92769); assay: Inhibition of human recombinant HDAC2; method in brief: as §1
Xenopus laevis [4] = species: Xenopus laevis; assay: Induction of developmental deffects in frog embryos assessed as shortening of anterior-posterior axis at 2 mM after 18 hrs; assay type: organism-based; details: in vivo, 2000 µM
Method in brief: (§2)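 Xenopus laevis embryos exposed in the whole-organism development assay at 2 mM and scored morphologically for loss of anterior structures, shortened anterior–posterior axis, and heart looping and pigment defects; compared with untreated embryos.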

Xenopus laevis [5] = species: Xenopus laevis; assay: Induction of developmental deffects in frog embryos assessed as heart looping and pigment deffects at 2 mM after 18 hrs; assay type: organism-based; details: in vivo, 2000 µM; method in brief: as §2
Xenopus laevis [6] = species: Xenopus laevis; assay: Induction of developmental deffects in frog embryos assessed as loss of anterior structures at 2 mM after 18 hrs; assay type: organism-based; details: in vivo, 2000 µM; method in brief: as §2
Xenopus laevis [7] = species: Xenopus laevis; assay: Induction of histone H3 acetylation in frog embryos at 2 mM after 2 hrs Western blotting
Method in brief: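 Frog embryos treated from completion of neurulation (stage 18) into tailbud stages for 2 h at the indicated concentrations; histone acetylation read by Western blot.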

Xenopus laevis [8] = species: Xenopus laevis; assay: Induction of tubulin acetylation in frog embryos at 2 mM after 18 hrs Western blotting
Method in brief: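 Frog embryos treated from stage 18 (end of neurulation) through tailbud stages (32) for 18 h at the indicated concentrations; acetylated tubulin detected by Western blot.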

Histone deacetylase 5, sequence (Q9UQL6 whole entry): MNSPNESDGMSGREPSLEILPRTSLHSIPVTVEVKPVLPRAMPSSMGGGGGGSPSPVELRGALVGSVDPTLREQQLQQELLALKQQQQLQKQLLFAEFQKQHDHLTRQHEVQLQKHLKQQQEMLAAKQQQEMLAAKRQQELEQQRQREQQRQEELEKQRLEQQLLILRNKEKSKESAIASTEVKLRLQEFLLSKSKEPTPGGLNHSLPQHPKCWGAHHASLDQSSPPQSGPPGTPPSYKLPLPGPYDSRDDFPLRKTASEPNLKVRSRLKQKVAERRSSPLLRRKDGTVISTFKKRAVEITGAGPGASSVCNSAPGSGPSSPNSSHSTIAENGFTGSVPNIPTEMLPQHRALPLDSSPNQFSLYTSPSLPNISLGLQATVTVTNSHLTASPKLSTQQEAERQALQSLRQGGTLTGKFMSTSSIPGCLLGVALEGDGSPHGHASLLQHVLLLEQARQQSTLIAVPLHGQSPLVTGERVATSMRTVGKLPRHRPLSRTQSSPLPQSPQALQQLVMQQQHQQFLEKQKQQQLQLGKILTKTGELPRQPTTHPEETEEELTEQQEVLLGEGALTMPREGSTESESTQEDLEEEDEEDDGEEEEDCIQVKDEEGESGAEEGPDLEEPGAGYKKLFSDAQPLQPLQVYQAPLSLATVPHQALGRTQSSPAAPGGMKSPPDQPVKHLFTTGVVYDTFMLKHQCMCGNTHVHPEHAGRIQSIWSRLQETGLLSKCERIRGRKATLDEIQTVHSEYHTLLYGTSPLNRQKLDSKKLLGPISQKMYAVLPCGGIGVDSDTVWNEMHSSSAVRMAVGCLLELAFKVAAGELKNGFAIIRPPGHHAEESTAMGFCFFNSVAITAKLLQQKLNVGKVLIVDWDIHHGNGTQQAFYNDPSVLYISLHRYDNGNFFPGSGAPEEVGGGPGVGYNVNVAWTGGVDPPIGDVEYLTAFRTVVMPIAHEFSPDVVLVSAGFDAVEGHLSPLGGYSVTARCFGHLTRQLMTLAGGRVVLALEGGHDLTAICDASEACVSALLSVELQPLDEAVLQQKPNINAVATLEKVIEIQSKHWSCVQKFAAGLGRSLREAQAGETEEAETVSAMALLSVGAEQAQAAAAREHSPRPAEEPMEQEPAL
Histone deacetylase 2, sequence (Q92769 whole entry): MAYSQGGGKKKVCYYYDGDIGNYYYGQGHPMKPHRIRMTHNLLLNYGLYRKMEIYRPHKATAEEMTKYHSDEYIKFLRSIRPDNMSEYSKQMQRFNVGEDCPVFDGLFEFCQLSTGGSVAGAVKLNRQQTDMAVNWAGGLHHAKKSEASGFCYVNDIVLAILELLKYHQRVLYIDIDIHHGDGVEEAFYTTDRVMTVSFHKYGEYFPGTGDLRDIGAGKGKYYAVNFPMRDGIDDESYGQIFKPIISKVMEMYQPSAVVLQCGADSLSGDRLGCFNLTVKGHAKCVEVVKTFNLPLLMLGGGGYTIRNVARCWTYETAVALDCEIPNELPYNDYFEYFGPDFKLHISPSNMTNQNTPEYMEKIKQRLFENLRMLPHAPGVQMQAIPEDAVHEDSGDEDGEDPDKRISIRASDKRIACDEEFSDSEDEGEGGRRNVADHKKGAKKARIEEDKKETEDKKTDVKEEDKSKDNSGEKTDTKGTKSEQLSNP
Histone deacetylase 4, sequence (P56524 whole entry, canonical isoform): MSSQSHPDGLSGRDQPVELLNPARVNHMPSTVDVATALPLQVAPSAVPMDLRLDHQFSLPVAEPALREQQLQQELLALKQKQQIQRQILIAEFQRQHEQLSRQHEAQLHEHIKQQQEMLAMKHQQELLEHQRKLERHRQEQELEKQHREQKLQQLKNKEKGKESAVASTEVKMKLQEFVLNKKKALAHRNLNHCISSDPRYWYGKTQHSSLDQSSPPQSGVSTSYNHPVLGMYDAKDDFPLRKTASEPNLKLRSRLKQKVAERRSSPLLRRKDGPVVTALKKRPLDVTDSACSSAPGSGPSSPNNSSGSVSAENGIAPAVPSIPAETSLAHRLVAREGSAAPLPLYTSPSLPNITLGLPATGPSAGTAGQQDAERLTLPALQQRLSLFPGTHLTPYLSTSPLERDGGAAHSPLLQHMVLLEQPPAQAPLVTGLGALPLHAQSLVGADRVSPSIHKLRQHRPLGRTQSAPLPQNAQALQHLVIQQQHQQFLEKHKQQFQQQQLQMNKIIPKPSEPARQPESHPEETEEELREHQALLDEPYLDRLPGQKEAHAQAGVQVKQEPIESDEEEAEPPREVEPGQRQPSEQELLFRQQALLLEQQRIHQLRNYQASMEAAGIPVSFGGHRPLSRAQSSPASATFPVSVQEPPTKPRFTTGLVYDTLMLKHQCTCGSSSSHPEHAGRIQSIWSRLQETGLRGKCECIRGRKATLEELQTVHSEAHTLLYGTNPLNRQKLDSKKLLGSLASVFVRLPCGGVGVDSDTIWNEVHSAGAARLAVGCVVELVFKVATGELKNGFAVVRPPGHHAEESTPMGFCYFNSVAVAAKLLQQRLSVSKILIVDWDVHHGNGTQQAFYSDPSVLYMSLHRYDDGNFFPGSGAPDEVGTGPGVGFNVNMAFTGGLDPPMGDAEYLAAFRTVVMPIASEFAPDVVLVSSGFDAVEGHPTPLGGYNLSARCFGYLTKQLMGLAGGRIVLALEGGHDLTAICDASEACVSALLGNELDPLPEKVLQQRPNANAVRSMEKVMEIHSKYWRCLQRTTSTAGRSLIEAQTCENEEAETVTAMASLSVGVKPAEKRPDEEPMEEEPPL
Histone deacetylase 1, sequence (Q13547 whole entry): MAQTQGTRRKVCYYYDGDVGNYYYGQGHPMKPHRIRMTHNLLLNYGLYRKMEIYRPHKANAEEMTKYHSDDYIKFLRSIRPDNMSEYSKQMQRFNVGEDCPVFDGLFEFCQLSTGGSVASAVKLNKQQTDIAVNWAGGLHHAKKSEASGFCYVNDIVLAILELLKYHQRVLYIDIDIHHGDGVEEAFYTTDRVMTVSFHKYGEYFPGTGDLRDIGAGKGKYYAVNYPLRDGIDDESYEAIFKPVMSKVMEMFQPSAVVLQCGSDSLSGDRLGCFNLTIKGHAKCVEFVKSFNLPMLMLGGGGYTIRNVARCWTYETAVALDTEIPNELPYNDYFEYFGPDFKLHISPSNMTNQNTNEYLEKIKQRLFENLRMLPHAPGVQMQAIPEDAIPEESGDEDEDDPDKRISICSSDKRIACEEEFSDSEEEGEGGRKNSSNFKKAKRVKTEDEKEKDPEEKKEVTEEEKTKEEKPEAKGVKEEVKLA
Histone deacetylase 9, sequence (Q9UKV0 whole entry): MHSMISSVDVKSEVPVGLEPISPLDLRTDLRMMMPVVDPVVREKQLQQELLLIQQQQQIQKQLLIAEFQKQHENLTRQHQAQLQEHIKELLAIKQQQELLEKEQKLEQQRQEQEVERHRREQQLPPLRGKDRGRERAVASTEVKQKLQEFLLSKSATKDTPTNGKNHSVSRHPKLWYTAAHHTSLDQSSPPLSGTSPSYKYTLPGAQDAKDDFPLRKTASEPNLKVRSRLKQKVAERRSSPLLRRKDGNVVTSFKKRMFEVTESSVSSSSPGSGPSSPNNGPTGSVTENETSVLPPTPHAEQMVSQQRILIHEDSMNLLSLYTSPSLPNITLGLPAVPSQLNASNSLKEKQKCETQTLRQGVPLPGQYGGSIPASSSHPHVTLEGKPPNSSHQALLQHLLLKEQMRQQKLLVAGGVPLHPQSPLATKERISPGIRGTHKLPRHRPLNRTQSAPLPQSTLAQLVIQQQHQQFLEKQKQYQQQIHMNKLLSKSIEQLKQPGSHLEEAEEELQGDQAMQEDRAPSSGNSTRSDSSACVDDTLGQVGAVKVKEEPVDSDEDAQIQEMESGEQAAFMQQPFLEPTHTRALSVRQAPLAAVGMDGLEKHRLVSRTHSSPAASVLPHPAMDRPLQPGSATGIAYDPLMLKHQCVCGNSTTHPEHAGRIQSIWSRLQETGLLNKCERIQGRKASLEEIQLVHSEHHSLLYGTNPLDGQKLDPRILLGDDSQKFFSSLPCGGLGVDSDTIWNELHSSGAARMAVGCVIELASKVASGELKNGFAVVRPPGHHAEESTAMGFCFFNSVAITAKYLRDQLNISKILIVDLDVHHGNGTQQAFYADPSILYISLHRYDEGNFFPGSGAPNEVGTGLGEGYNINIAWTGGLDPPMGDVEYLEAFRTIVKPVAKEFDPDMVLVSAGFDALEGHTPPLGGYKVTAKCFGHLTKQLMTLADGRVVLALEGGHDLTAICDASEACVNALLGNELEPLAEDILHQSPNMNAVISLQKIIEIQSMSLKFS
Histone deacetylase 3, sequence (O15379 whole entry): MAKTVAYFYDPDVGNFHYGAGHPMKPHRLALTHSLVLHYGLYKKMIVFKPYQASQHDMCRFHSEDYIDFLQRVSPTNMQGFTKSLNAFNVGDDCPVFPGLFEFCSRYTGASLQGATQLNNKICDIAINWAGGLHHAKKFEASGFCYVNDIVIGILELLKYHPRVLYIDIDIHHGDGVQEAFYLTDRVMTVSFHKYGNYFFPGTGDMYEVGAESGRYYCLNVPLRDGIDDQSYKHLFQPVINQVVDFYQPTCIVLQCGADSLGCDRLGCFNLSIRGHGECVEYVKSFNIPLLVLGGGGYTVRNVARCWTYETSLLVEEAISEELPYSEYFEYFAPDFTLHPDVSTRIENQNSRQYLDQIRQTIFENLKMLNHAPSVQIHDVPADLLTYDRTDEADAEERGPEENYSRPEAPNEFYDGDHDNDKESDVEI

inhibition [1] | IC50 (Histone deacetylase 4) | inhibition [2] | IC50 (Histone deacetylase 8) | IC50 (Histone deacetylase 7) | IC50 (Histone deacetylase 5) | inhibition (Mus musculus) | IC50 (Histone deacetylase 9) | IC50 (Histone deacetylase 3) | IC50 [3] | IC50 (Histone deacetylase 1) | IC50 (Histone deacetylase 2) | Activity (Xenopus laevis [7]) | Activity (Xenopus laevis [8]) | Structure (SMILES) | Activity (Xenopus laevis [4]) | Activity (Xenopus laevis [5]) | Activity (Xenopus laevis [6])
– | > 2000 µM | Active | 26 µM | > 1000 µM | 360 µM | Active | > 2000 µM | 10 µM | 2 µM | 7 µM | 9 µM | – | – | CCCC(=O)NO [BUTYRYLHYDROXAMIC ACID] | – | – | –
– | > 2000 µM | inactive | – | > 2000 µM | > 2000 µM | inactive | > 2000 µM | – | > 2000 µM | 39 µM | – | – | – | CCCC(CCC)C(=O)O [VALPROIC ACID] | Toxic | Toxic | Toxic
Active | 170 µM | Active | 39 µM | – | 37 µM | inactive | 91 µM | 340 µM | 16 µM | 560 µM | 680 µM | inactive | Active | CCCC(CCC)C(=O)NO [VALPROPYLHYDROXAMIC ACID] | Non-toxic | Non-toxic | Non-toxic

Further lines, the molecule ahead of its results:

Structure (SMILES) | inhibition [1] | IC50 (Histone deacetylase 4) | inhibition [2] | IC50 (Histone deacetylase 8) | IC50 (Histone deacetylase 7) | IC50 (Histone deacetylase 5) | inhibition (Mus musculus) | IC50 (Histone deacetylase 9) | IC50 (Histone deacetylase 3) | IC50 [3] | IC50 (Histone deacetylase 1) | IC50 (Histone deacetylase 2) | Activity (Xenopus laevis [7]) | Activity (Xenopus laevis [8]) | Activity (Xenopus laevis [4]) | Activity (Xenopus laevis [5]) | Activity (Xenopus laevis [6])
O=C(O)CCCc1ccccc1 | Active | > 2000 µM | inactive | 93 µM | > 2000 µM | > 2000 µM | inactive | > 2000 µM | – | – | – | – | – | – | – | – | –
CCCC(=O)O [BUTYRIC ACID] | – | > 2000 µM | inactive | 15 µM | > 2000 µM | > 2000 µM | inactive | > 2000 µM | 9 µM | > 2000 µM | 16 µM | 12 µM | – | – | – | – | –
O=C(CCCc1ccccc1)NO [PHENYLBUTYRYLHYDROXAMIC ACID] | – | 140 µM | Active | 4 µM | – | 25 µM | Active | 430 µM | – | 0.5 µM | – | 0.6 µM | – | – | – | – | –
